# Results pooled from the literature.
# Each line is one published result; the experiments were not run side by side.
# Target: Mitogen-activated protein kinase 8 (MAPK8, Homo sapiens, UniProt P45983)
observed,mode,method,tested at,measurement,value,Compound
binding,,competition with immobilised ligand,0.5 µM,remaining binding,52%,CCCCC(=O)Nc1ccc(-c2ccc3ncn(CCC)c(=O)c3c2)cn1
cell-free assay,,competition with immobilised ligand,25 µM,remaining binding,78%,N#Cc1ccc(NC(=O)Nc2ccccc2)cc1
enzyme activity,inhibitor,,1 µM,inhibition,22%,CO[C@@H]1[C@H](N(C)C(=O)c2ccccc2)C[C@H]2O[C@]1(C)n1c3ccccc3c3c4c(c5c6ccccc6n2c5c31)C(=O)NC4
cell-free assay,,,0.1 µM,remaining signal,12%,C1=C/COCc2cc(ccc2OCCN2CCCC2)Nc2nccc(n2)-c2cccc(c2)COC/1
binding,,,1 µM,remaining binding,80%,Cc1ccc(NC(=O)c2ccnc(C(F)(F)F)c2)cc1-c1cc(OCCO)nc(N2CCOCC2)c1
cell-free assay,,,1 µM,remaining signal,54%,C#Cc1cnc(Nc2ccnc(CO)c2)nc1Nc1ccccc1S(C)(=O)=NC#N (stereo not drawn)
enzyme activity,inhibitor,,0.2 µM,inhibition,9.62%,C#Cc1cc(-c2cc(Nc3nc(N[C@@H](C)c4ccc(F)cn4)ncc3Cl)n[nH]2)ccc1C=O
binding,,,1 µM,remaining binding,7%,C[C@H]1CC[C@H](n2c3cnccc3c3cnc(Nc4ccc5c(n4)CCN(C(=O)CO)C5)nc32)CC1
enzyme activity,inhibitor,,1 µM,inhibition,21%,C=CC(=O)N1CCC([C@@H]2CCNc3c(C(N)=O)c(-c4ccc(Oc5ccccc5)cc4)nn32)CC1
